Source: ChEMBL document CHEMBL3414459, “Phenolic thio- and selenosemicarbazones as multi-target drugs” (Eur J Med Chem, 2015)
pEC50, pKi: −log10 of the molar value. Calls of active or inactive are those of the source. The rule behind the calls is not given here.

Columns and labels:
[1] = Antioxidant activity assessed as DPPH free radical scavenging activity incubated for 30 mins; format: physicochemical
How it was run: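 DPPH in HPLC-grade solvent mixed with compound in DMSO at 7 concentrations, or with DMSO alone as control. Kept in the dark at rt for 30 min, then A515 read against a blank. % DPPH remaining = A_sample/A_control × 100, plotted against concentration; EC50 taken from the straight line. Triplicate.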

[2] = Antioxidant activity assessed as H2O2 scavenging activity at 100 uM incubated for 20 mins by phenol red based assay; format: physicochemical
How it was run: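 Compound at 100 µM final, or DMSO control, in 0.1 M phosphate buffer pH 7.4 with H2O2 and 0.1 M NaCl, incubated in the dark at 37 °C for 20 min. Phenol red (0.2 mg/mL) and horseradish peroxidase (0.1 mg/mL) added, 15 min at 37 °C. NaOH added, 10 min at rt, A610 read. % reduction = (A_control − A_sample)/A_control × 100.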

[3] = Antioxidant activity assessed as inhibition of the lipid peroxidation at 0.74 mM incubated for 24 hrs by ferric thiocyanate method; format: physicochemical; conditions: 740 µM
How it was run: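 Ferric thiocyanate method at 0.74 mM. 10.0 mM DMSO stock combined with methanolic linoleic acid in 0.2 M phosphate buffer pH 7.0. AAPH added, then 24 h at 50 °C in the dark; DMSO served as control. An aliquot was diluted in H2O–DMSO with NH4SCN and FeCl2 in HCl. After 3 min at rt, A546 read. % inhibition relative to control.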

[4] = Potency index, ratio of IC50 for hydroxytyrosol to IC50 for test compound for antioxidant activity assessed as DPPH free radical scavenging activity incubated for 30 mins
[5] = Inhibition of baker's yeast alpha-glucosidase using p-nitrophenyl-alpha-D-glucopyranoside substrate assessed as reduction in p-nitrophenolate formation at 500 uM; conditions: Saccharomyces bayanus
How it was run: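 α-Glucosidase in 0.1 M phosphate buffer pH 6.8 with p-nitrophenyl-α-D-glucopyranoside at K_M (250 µM; K_M 0.25 mM). Inhibitor at 500 µM final or DMSO, DMSO 5% v/v.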

[6] = Inhibition of baker's yeast alpha-glucosidase using p-nitrophenyl-alpha-D-glucopyranoside substrate assessed as inhibition constant for enzyme-compound binding by measuring reduction in p-nitrophenolate formation; parameters: species or system Saccharomyces cerevisiae
How it was run: (§1)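 Same α-glucosidase conditions: pH 6.8 phosphate buffer, 25 °C, A400 for p-nitrophenolate, 5% DMSO. Done for inhibitors exceeding 50% inhibition at 500 µM. Rates measured at 5 substrate concentrations from 0.25 to 4.0 K_m, each at a fixed inhibitor concentration, using 2–3 inhibitor concentrations. Lineweaver–Burk double reciprocal plots gave the inhibition mode and constants K_ia (E) and K_ib (ES).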

[7] = Inhibition of baker's yeast alpha-glucosidase using p-nitrophenyl-alpha-D-glucopyranoside substrate assessed as inhibition constant for enzyme-substrate-compound binding by measuring reduction in p-nitrophenolate formation; how it was run: as §1
[8] = Mixed inhibition of baker's yeast alpha-glucosidase using p-nitrophenyl-alpha-D-glucopyranoside substrate assessed as reduction in p-nitrophenolate formation by Lineweaver-Burk plot; conditions: Saccharomyces bayanus; how it was run: as §1
[9] = test system: A549; test: Antiproliferative activity against human A549 cells after 48 hrs by sulforhodamine B assay; format: functional; conditions: A549, 48 h
How it was run: (§2)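 Exponentially growing cells trypsinized into penicillin/streptomycin medium, >97% viable by trypan blue. Seeded per well: 10,000 (A549, HBL-100, HeLa, SW1573), 15,000 (T-47D), 20,000 (WiDr). Treatment began day 1, DMSO stocks 40 mM, 0.25% DMSO as control, triplicate, 48 h. Cells fixed with cold TCA 60 min at 4 °C, SRB stained, OD492 read, medium background subtracted.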

[10] = Antiproliferative activity against human HBL100 cells after 48 hrs by sulforhodamine B assay; format: functional; conditions: HBL-100, 48 h; how it was run: as §2
[11] = test system: SW1573; test: Antiproliferative activity against human SW1573 cells after 48 hrs by sulforhodamine B assay; format: functional; conditions: SW1573, 48 h; how it was run: as §2
[12] = test system: HeLa; test: Antiproliferative activity against human HeLa cells after 48 hrs by sulforhodamine B assay; format: functional; how it was run: as §2
[13] = test system: T47D; test: Antiproliferative activity against human T47D cells after 48 hrs by sulforhodamine B assay; format: functional; how it was run: as §2
[14] = test system: WiDr; test: Antiproliferative activity against human WiDr cells after 48 hrs by sulforhodamine B assay; format: functional; how it was run: as §2
[15] = Inhibition of baker's yeast alpha-glucosidase using p-nitrophenyl-alpha-D-glucopyranoside substrate assessed as reduction in p-nitrophenolate formation
How it was run: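 Run in 0.1 M phosphate buffer, pH 6.8, with 5% (v/v) DMSO. […] Enzyme started the reaction at 25 °C, and p-nitrophenolate was followed at 400 nm. Percent inhibition came from rates with and without inhibitor. Where inhibition exceeded 50%, Ki and mode were derived by Lineweaver–Burk, using substrate 0.25–4.0 Km and 2–3 fixed inhibitor concentrations.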

[16] = Pro-oxidant activity assessed as hydroxyl radical generation through deoxyribose degradation by measuring change in absorbance at 0.83 mM by TBARS based spectrophotometry; format: ADME; conditions: 830 µM
How it was run: (§3)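 Modified Halliwell deoxyribose assay with the compound at the stated concentration in 0.1 M phosphate buffer pH 7.4, with 2-deoxyribose, H2O2, and FeCl3 premixed with EDTA. Heated 1 h at 37 °C, then TBA in NaOH and trichloroacetic acid added and heated 15 min at 100 °C. Cooled, A532 read; DMSO as control. Repeated without deoxyribose to account for TBARS interference.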

[17] = test system: Saccharomyces bayanus; test: Un-competitive inhibition of baker's yeast alpha-glucosidase using p-nitrophenyl-alpha-D-glucopyranoside substrate assessed as reduction in p-nitrophenolate formation by Lineweaver-Burk plot; how it was run: as §1
[18] = Pro-oxidant activity assessed as hydroxyl radical generation through deoxyribose degradation by measuring change in absorbance at 0.42 mM by TBARS based spectrophotometry; format: ADME; conditions: 420 µM; how it was run: as §3
[19] = Pro-oxidant activity assessed as hydroxyl radical generation through deoxyribose degradation by measuring change in absorbance at 0.17 mM by TBARS based spectrophotometry; format: ADME; conditions: 170 µM; how it was run: as §3
[20] = Pro-oxidant activity assessed as hydroxyl radical generation through deoxyribose degradation by measuring change in absorbance at 0.083 mM by TBARS based spectrophotometry; format: ADME; conditions: 83 µM; how it was run: as §3

SMILES | pEC50 [1] | inhibition (INH) [2] | inhibition (INH) [3] | Ratio IC50 [4] | inhibition [5] | pKi [6] | pKi [7] | inhibition [8] | GI50 [9] | GI50 [10] | GI50 [11] | GI50 [12] | GI50 [13] | GI50 [14] | pKi [15] | Activity [16] | inhibition [17] | Activity [18] | Activity [19] | Activity [20]
Oc1cc(/C=N/NC(=[Se])Nc2ccccc2)cc(O)c1O | 5.31 | 64% | 65.7% | < 3 | 95% | 4.52 | 4.11 | Active | 1.5 µM | 2 µM | 3.9 µM | 2.1 µM | 2.9 µM | 3.7 µM |  |  |  |  |  | 
Oc1cc(/C=N/NC(=S)Nc2ccccc2)cc(O)c1O | 5.15 | 80% | 59.9% | < 3 | 70% | 3.53 | 4.06 | Active | 9.3 µM | 71 µM | 49 µM | 32 µM | 61 µM | > 100 µM |  |  |  |  |  | 
O=Cc1ccc(O)c(O)c1 [PROTOCATECHUALDEHYDE] | 5.18 | 78.3% | 35.7% |  | inactive |  |  |  | 42 µM | > 100 µM | 54 µM | 49 µM | > 100 µM | > 100 µM |  |  |  |  |  | 
C[C@H]1O[C@H](O[C@H]2[C@H](O)[C@@H](O)[C@@H](O[C@H]3[C@H](O)[C@@H](O)C(O)O[C@@H]3CO)O[C@@H]2CO)[C@H](O)[C@@H](O)[C@@H]1N[C@H]1C=C(CO)[C@@H](O)[C@H](O)[C@H]1O (some centres undefined) [ACARBOSE] |  |  |  |  |  |  |  |  |  |  |  |  |  |  | 4.11 |  |  |  |  | 
O=Cc1cc(O)c(O)c(O)c1 | 4.81 | 79.1% | Not Active |  | inactive |  |  |  | 7.3 µM | 72 µM | 38 µM | 16 µM | 43 µM | 39 µM |  |  |  |  |  | 
O=c1[nH]cc(F)c(=O)[nH]1 [FLUOROURACIL] |  |  |  |  |  |  |  |  |  | 5.5 µM | 4.3 µM | 15 µM | 47 µM | 49 µM |  |  |  |  |  | 
O=Cc1ccc(O)cc1 [4-HYDROXYBENZALDEHYDE] | < 3.60 | Not Active | Not Active |  | inactive |  |  |  | > 100 µM | > 100 µM | > 100 µM | > 100 µM | > 100 µM | > 100 µM |  |  |  |  |  | 
Oc1ccc(/C=N/NC(=S)Nc2ccccc2)cc1 | 4.05 | 79.5% | 5.5% |  | 52% |  | 3.67 |  | 34 µM | 43 µM | 35 µM | 42 µM | 88 µM | 61 µM |  | 0.094 | Active |  |  | 
Oc1ccc(/C=N/NC(=[Se])Nc2cccc3ccccc23)cc1O | 4.74 | 46.3% | 72% |  | 95% | 4.24 | 4.16 | Active | 1.1 µM | 2.6 µM | 3.2 µM | 2.2 µM | 2.5 µM | 2.8 µM |  | 0.079 |  | 0.041 | 0.037 | 0.097
